Key:
Type in all cases: functional
Coptotermes formosanus [1] = assay: Termiticidal activity against Coptotermes formosanus placed on 1 % wt/wt compound treated filter paper assessed as termite mortality measured 11 days post compound exposure
Coptotermes formosanus [2] = assay: Termiticidal activity against Coptotermes formosanus placed on 1 % wt/wt compound treated filter paper assessed as termite mortality measured 3 days post compound exposure
Coptotermes formosanus [3] = assay: Termiticidal activity against Coptotermes formosanus placed on 1 % wt/wt compound treated filter paper assessed as termite mortality measured 21 days post compound exposure
Coptotermes formosanus [4] = assay: Antifeedant activity against Coptotermes formosanus placed on 1 % wt/wt compound treated filter paper assessed as filter paper consumption measured 21 days post compound exposure (reference value: 85 +/- 15.1 mg)
Coptotermes formosanus [5] = assay: Antifeedant activity against Coptotermes formosanus placed on 1 % wt/wt compound treated filter paper assessed as filter paper consumption measured 21 days post compound exposure (reference value: 44 +/- 1.1 mg)
Coptotermes formosanus [6] = assay: Antifeedant activity against Coptotermes formosanus placed on 1 % wt/wt compound treated filter paper assessed as filter paper consumption measured 21 days post compound exposure (reference value: 42.4 +/- 4.3 mg)
Coptotermes formosanus [7] = assay: Antifeedant activity against Coptotermes formosanus placed on 0.5 % wt/wt compound treated filter paper assessed as filter paper consumption measured 21 days post compound exposure (reference value: 23.6 +/- 13.6 mg)
Coptotermes formosanus [8] = assay: Termiticidal activity against Coptotermes formosanus placed on 0.5 % wt/wt compound treated filter paper assessed as termite mortality measured 11 days post compound exposure
How it was run: (§1)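 Treated filter paper disks moistened with 100 µL water; 20 C. formosanus workers (third instar or greater) plus 1 soldier per dish from field colonies kept on spruce, ca. 100% RH, 26.6 °C. Daily mortality scored for 3 weeks; cumulative percent mortality from four replicates, each a different colony; water-only controls; ANOVA, protected Fisher LSD (P < 0.05) after arcsine square-root transform.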

Coptotermes formosanus [9] = assay: Termiticidal activity against Coptotermes formosanus placed on 0.5 % wt/wt compound treated filter paper assessed as termite mortality measured 3 days post compound exposure; how it was run: as §1
Coptotermes formosanus [10] = assay: Termiticidal activity against Coptotermes formosanus placed on 0.5 % wt/wt compound treated filter paper assessed as termite mortality measured 21 days post compound exposure; how it was run: as §1
Coptotermes formosanus [11] = assay: Antifeedant activity against Coptotermes formosanus placed on 1 % wt/wt compound treated filter paper assessed as filter paper consumption measured 21 days post compound exposure (reference value: 15.9 +/- 10.4 mg)

Row | SMILES | mortality (Coptotermes formosanus [1]) | mortality (Coptotermes formosanus [2]) | mortality (Coptotermes formosanus [3]) | Activity (Coptotermes formosanus [4]) | Activity (Coptotermes formosanus [5]) | Activity (Coptotermes formosanus [6]) | Activity (Coptotermes formosanus [7]) | mortality (Coptotermes formosanus [8]) | mortality (Coptotermes formosanus [9]) | mortality (Coptotermes formosanus [10]) | Activity (Coptotermes formosanus [11])
1 | COC1=C(OC)C(=O)C(C/C=C(\C)CC/C=C(\C)CC/C=C(\C)CCC=C(C)C)=C(C)C1=O [Coenzyme Q4] | 11.7% | 1.7% | 15% | 74.6 mg | – | – | – | – | – | – | –
2 | COc1ccccc1NC1=C(Cl)C(=O)C(Nc2ccccc2OC)=C(Cl)C1=O | 0% | 1.3% | 2.5% | – | 40.1 mg | – | – | – | – | – | –
3 | O=C1C(Cl)=C(Nc2ccccc2)C(=O)C(Cl)=C1Nc1ccccc1 | 40% | 0% | 60% | – | 36.3 mg | – | – | – | – | – | –
4 | CNC1=C(Cl)C(=O)C(NC)=C(Cl)C1=O | 90% | 8.8% | 100% | – | 7.8 mg | – | – | – | – | – | –
5 | COC1=C(OC)C(=O)C(C)=CC1=O [Ubiquinone Qo] | 81.7% | 75% | 90% | – | – | 7.2 mg | – | – | – | – | –
6 | COC1=CC(=O)C=C(OC)C1=O [2,6-DIMETHOXYQUINONE] | 3.3% | 0% | 3.3% | 75.9 mg | – | – | – | – | – | – | –
7 | CC(C)(C)C1=CC(=O)C=CC1=O | 18.3% | 13.3% | 28.3% | 60.4 mg | – | – | – | – | – | – | –
8 | CC1=C(Br)C(=O)C(Br)=C(Cl)C1=O | – | – | – | – | – | – | 26.1 mg | 22.5% | 2.5% | 31.3% | –
9 | COC1=C(Cl)C(=O)C(Cl)=C(OC)C1=O | 0% | 0% | 2.5% | – | 37.8 mg | – | – | – | – | – | –
10 | COC1=C(OC)C(=O)C(C/C=C(\C)CCC=C(C)C)=C(C)C1=O [Coenzyme Q2] | 15% | 0% | 25% | 56.1 mg | – | – | – | – | – | – | –
11 | CCCCCCCCCCCC1=C(O)C(=O)C=C(O)C1=O [EMBELIN] | 18.3% | 3.3% | 46.7% | 10.7 mg | – | – | – | – | – | – | –
12 | O=C1C=CC(=O)C=C1 [BENZOQUINONE] | – | – | – | 80.7 mg | – | – | – | – | – | – | –
13 | COC1=CC(=O)C(C)=CC1=O [Coprinin] | 56.7% | 18.3% | 93.3% | 4.2 mg | – | – | – | – | – | – | –
14 | CC1=CC(=O)C=CC1=O [Cresoquinone] | 11.7% | 1.7% | 20% | 22.5 mg | – | – | – | – | – | – | –
15 | COC1=C(OC)C(=O)C(CCCCCCCCCCO)=C(C)C1=O [IDEBENONE] | 0% | 0% | 38.3% | – | – | 37.9 mg | – | – | – | – | –
16 | COC1=C(OC)C(=O)C(Cl)=C(Cl)C1=O | – | – | – | – | – | – | 19.3 mg | 8.8% | 2.5% | 30% | –

Row | SMILES | mortality (Coptotermes formosanus [1]) | mortality (Coptotermes formosanus [2]) | mortality (Coptotermes formosanus [3]) | Activity (Coptotermes formosanus [4]) | Activity (Coptotermes formosanus [5]) | Activity (Coptotermes formosanus [6]) | Activity (Coptotermes formosanus [7]) | mortality (Coptotermes formosanus [8]) | mortality (Coptotermes formosanus [9]) | mortality (Coptotermes formosanus [10]) | Activity (Coptotermes formosanus [11])
17 | O=C1C(Cl)=C(Nc2cccc([N+](=O)[O-])c2)C(=O)C(Cl)=C1Nc1cccc([N+](=O)[O-])c1 | 75% | 0% | 90% | – | 18.3 mg | – | – | – | – | – | –
18 | COC1=C(OC)C(=O)C(C/C=C(\C)CC/C=C(\C)CC/C=C(\C)CC/C=C(\C)CC/C=C(\C)CC/C=C(\C)CC/C=C(\C)CC/C=C(\C)CCC=C(C)C)=C(C)C1=O [Coenzyme Q9] | 15% | 15% | 15% | 63.9 mg | – | – | – | – | – | – | –
19 | COC1=C(OC)C(=O)C(C/C=C(\C)CC/C=C(\C)CC/C=C(\C)CC/C=C(\C)CC/C=C(\C)CCC=C(C)C)=C(C)C1=O [Coenzyme Q6] | 6.7% | 1.7% | 18.3% | 97.3 mg | – | – | – | – | – | – | –
20 | COC1=CC(=O)C(C[P+](c2ccccc2)(c2ccccc2)c2ccccc2)=CC1=O.[Cl-] | 60% | 13.3% | 98.3% | – | – | 5.3 mg | – | – | – | – | –
21 | COC1=CC(=O)C=CC1=O | 21.7% | 13.3% | 31.7% | 6.5 mg | – | – | – | – | – | – | –
22 | COC1=CC(=O)C(c2ccccc2)=CC1=O | 6.7% | 3.3% | 31.7% | – | – | 35.8 mg | – | – | – | – | –
23 | O=C1C(Cl)=C(Nc2ccc(Cl)cc2)C(=O)C(Cl)=C1Nc1ccc(Cl)cc1 | 62.5% | 10% | 86.3% | – | 22.7 mg | – | – | – | – | – | –
24 | COC1=C(OC)C(=O)C(C/C=C(\C)CC/C=C(\C)CC/C=C(\C)CC/C=C(\C)CC/C=C(\C)CC/C=C(\C)CC/C=C(\C)CC/C=C(\C)CC/C=C(\C)CCC=C(C)C)=C(C)C1=O [UBIDECARENONE] | 10% | 0% | 10% | 49.6 mg | – | – | – | – | – | – | –
25 | COC1=CC(=O)C(OC)=CC1=O | 6.7% | 3.3% | 8.3% | 107 mg | – | – | – | – | – | – | –
26 | CCCCCCCCCCCCCC1=C(O)C(=O)C=C(O)C1=O [Rapanone] | 76.7% | 5% | 81.7% | – | – | – | – | – | – | – | 0.3 mg
27 | CC1=CC(=O)C(C(C)(C)C)=CC1=O | 21.7% | 5% | 26.7% | 68.3 mg | – | – | – | – | – | – | –
28 | COc1cccc(NC2=C(Cl)C(=O)C(Nc3cccc(OC)c3)=C(Cl)C2=O)c1 | 1.3% | 0% | 33.8% | – | 34.9 mg | – | – | – | – | – | –
29 | COc1ccc(NC2=C(Cl)C(=O)C(Nc3ccc(OC)cc3)=C(Cl)C2=O)cc1 | 3.8% | 1.3% | 57.5% | – | 39.8 mg | – | – | – | – | – | –
30 | Cc1ccc(C2=CC(=O)C=CC2=O)cc1 | 16.7% | 5% | 38.3% | 43.2 mg | – | – | – | – | – | – | –
31 | Cc1ccc(NC2=C(Cl)C(=O)C(Nc3ccc(C)cc3)=C(Cl)C2=O)cc1 | 52.5% | 6.3% | 88.8% | – | 19.1 mg | – | – | – | – | – | –
32 | CCCCCCCCCCC1=C(C)C(=O)C(OC)=C(OC)C1=O [DECYLUBIQUINONE] | 75% | 13.3% | 100% | – | – | 19.3 mg | – | – | – | – | –
